# Measured values from ChEMBL document CHEMBL1914430, “Synthesis of some new 1,3,5-trisubstituted pyrazolines bearing benzene sulfonamide as anticancer and anti-inflammatory agents” (Bioorg Med Chem Lett, 2011).
# What was measured:
# Format in all cases: functional
# SR = assay: Anticancer activity against human SR cells after 48 hrs
# Outline: (§1)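 NCI 60-line panel protocol with a 48 h incubation. Per line: GI50 = concentration giving 50% decrease in net cell growth; TGI = total growth inhibition; LC50 = net 50% loss of initial cells. When the level was not reached or was exceeded, the value is given as greater or less than the highest or lowest concentration tested.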
# HCT-15 = assay: Anticancer activity against human HCT15 cells after 48 hrs; conditions: HCT-15, 48 h
# Outline: (§2)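 NCI Drug Evaluation Branch 60-cell-line screen across leukemia, melanoma, lung, colon, CNS, ovarian, renal, prostate and breast panels. The incubation period is 48 h. Parameters are derived from dose–response data: GI50 is the concentration giving 50% decrease in net growth, TGI is total growth inhibition, and LC50 is net 50% loss of initial cells. Values beyond the tested range are reported as greater or less than the maximum or minimum concentration.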
# T47D = assay: Anticancer activity against human T47D cells after 48 hrs
# Outline: (§3)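 NCI ~60 human tumour cell line panel with a 48 h incubation. GI50 is the concentration giving a 50% fall in net growth, TGI gives total growth inhibition, and LC50 gives a net 50% loss of initial cells. An effect not reached or exceeded is reported as greater or less than the highest or lowest concentration tested.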
# UACC-62 = assay: Anticancer activity against human UACC62 cells after 48 hrs; conditions: UACC-62, 48 h; outline: as §3
# IGROV-1 = assay: Anticancer activity against human IGROV1 cells after 48 hrs; conditions: IGROV-1, 48 h; outline: as §2
# LOX IMVI = assay: Anticancer activity against human LOXIMVI cells after 48 hrs; outline: as §2
# SK-MEL-28 = assay: Anticancer activity against human SK-MEL-28 cells after 48 hrs; conditions: SK-MEL-28, 48 h; outline: as §1
# NCI-H522 = assay: Anticancer activity against human NCI-H522 cells after 48 hrs; conditions: NCI-H522, 48 h; outline: as §1
# DU-145 = assay: Anticancer activity against human DU145 cells after 48 hrs; conditions: DU-145, 48 h; outline: as §2
# NCI-H460 = assay: Anticancer activity against human NCI-H460 cells after 48 hrs; conditions: NCI-H460, 48 h; outline: as §1
# SN12C = assay: Anticancer activity against human SN12C cells after 48 hrs; outline: as §1
# PC-3 = assay: Anticancer activity against human PC3 cells after 48 hrs; conditions: PC-3, 48 h; outline: as §1
# UACC-257 = assay: Anticancer activity against human UACC257 cells after 48 hrs; conditions: UACC-257, 48 h; outline: as §3
# HOP-92 = assay: Anticancer activity against human HOP92 cells after 48 hrs; conditions: HOP-92, 48 h; outline: as §2
# OVCAR-4 = assay: Anticancer activity against human OVCAR4 cells after 48 hrs; conditions: OVCAR-4, 48 h; outline: as §1
# NCI-H322M = assay: Anticancer activity against human NCI-H322M cells after 48 hrs; outline: as §1
# Rattus norvegicus = assay: Antiinflammatory activity in Wistar rat assessed as inhibition of carrageenan-induced hind paw edema at 20 mg/kg, po administered 30 mins before carrageenan challenge measured after 5 hrs by plethysmometer
# Outline: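 Wistar rats of either sex, 150–175 g, fasted 16 h, n = 6 per group. Compound given orally at 20 mg/kg as a suspension in 1% CMC in water (10 mL/kg); controls got vehicle only. After 30 min, 0.1 mL of 1% carrageenan in saline was injected subplantar into the left hind paw. Paw volume was measured by plethysmometer at 0, 3 and 5 h. Inhibition = (1 − Vt/Vc) × 100, reported as mean ± SEM.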
# TK-10 = assay: Anticancer activity against human TK10 cells after 48 hrs; conditions: TK-10, 48 h; outline: as §3
# MDA-MB-231 = assay: Anticancer activity against human MDA-MB-231 cells after 48 hrs; conditions: MDA-MB-231, 48 h; outline: as §2
# BT-549 = assay: Anticancer activity against human BT549 cells after 48 hrs; conditions: BT-549, 48 h; outline: as §2
# SF-295 = assay: Anticancer activity against human SF295 cells after 48 hrs; conditions: SF-295, 48 h; outline: as §1
# SNB-19 = assay: Anticancer activity against human SNB19 cells after 48 hrs; conditions: SNB-19, 48 h; outline: as §1
# SW-620 = assay: Anticancer activity against human SW620 cells after 48 hrs; conditions: SW-620, 48 h; outline: as §1
# NCI/ADR-RES = assay: Anticancer activity against human NCI/ADR-RES cells after 48 hrs; outline: as §1
# MDA-MB-435 = assay: Anticancer activity against human MDA-MB-435 cells after 48 hrs; conditions: MDA-MB-435, 48 h; outline: as §2
# SK-OV-3 = assay: Anticancer activity against human SKOV3 cells after 48 hrs; conditions: SK-OV-3, 48 h; outline: as §1
# SF-539 = assay: Anticancer activity against human SF539 cells after 48 hrs; conditions: SF-539, 48 h; outline: as §1
# MCF7 = assay: Anticancer activity against human MCF7 cells after 48 hrs; conditions: MCF7, 48 h; outline: as §2
# KM12 = assay: Anticancer activity against human KM12 cells after 48 hrs; conditions: KM12, 48 h; outline: as §2
# [1] = read-out: LC50 (the source's name)
smiles,measurement,setting,value
COc1ccc(C2CC(c3cc(Cl)c(C)cc3O)=NN2c2ccc(S(N)(=O)=O)cc2)cc1OC (stereo not drawn),GI50,SR,2.82 µM
same,LC50 (concentration killing 50% of initial cells),SR,> 100 µM
same,GI50,HCT-15,3.32 µM
same,TGI,HCT-15,20.2 µM
same,CC50,HCT-15; [1],> 100 µM
same,GI50,T47D,3.1 µM
same,TGI,T47D,13.3 µM
same,CC50,T47D; [1],> 100 µM
same,GI50,UACC-62,3.13 µM
same,LC50,UACC-62,43.3 µM
same,TGI,UACC-62,12.9 µM
same,GI50,IGROV-1,2.34 µM
same,LC50 (net 50% loss of initial cells),IGROV-1,28.8 µM
same,TGI,IGROV-1,5.46 µM
same,GI50,LOX IMVI,3.35 µM
same,TGI,LOX IMVI,11 µM
same,CC50,LOX IMVI; [1],37.4 µM
same,GI50,SK-MEL-28,4.29 µM
same,TGI,SK-MEL-28,17.7 µM
same,CC50,SK-MEL-28; [1],62.7 µM
same,GI50,NCI-H522,2.95 µM
same,LC50 (concentration killing 50% of initial cells),NCI-H522,69.3 µM
same,TGI,NCI-H522,9.61 µM
same,GI50,DU-145,4.49 µM
same,LC50 (concentration causing net 50% loss of initial cells),DU-145,> 100 µM
same,TGI,DU-145,21.7 µM
same,GI50,NCI-H460,2.5 µM
same,LC50 (50% lethal concentration),NCI-H460,22 µM
same,TGI,NCI-H460,5.85 µM
same,GI50,SN12C,3.7 µM
same,LC50,SN12C,> 100 µM
same,TGI,SN12C,30 µM
same,GI50,PC-3,2.61 µM
same,TGI,PC-3,13.7 µM
same,CC50,PC-3; [1],> 100 µM
same,GI50,UACC-257,4.22 µM
same,LC50,UACC-257,> 100 µM
same,TGI,UACC-257,19.7 µM
same,GI50,HOP-92,1.81 µM
same,TGI,HOP-92,7.42 µM
same,CC50,HOP-92; [1],> 100 µM
same,GI50,OVCAR-4,4.18 µM
same,LC50,OVCAR-4,> 100 µM
same,GI50,NCI-H322M,4.45 µM
same,LC50 (net 50% loss of initial cells),NCI-H322M,> 100 µM
same,TGI,NCI-H322M,39.7 µM
same,inhibition in vivo at 20 mg/kg,Rattus norvegicus,68.3%
same,GI50,TK-10,3.97 µM
same,LC50,TK-10,> 100 µM
same,TGI,TK-10,18.4 µM
same,GI50,MDA-MB-231,3.81 µM
same,TGI,MDA-MB-231,12.5 µM
same,CC50,MDA-MB-231; [1],40.4 µM
same,GI50,BT-549,3.03 µM
same,TGI,BT-549,13.4 µM
same,CC50,BT-549; [1],95.6 µM
same,GI50,SF-295,2.7 µM
same,LC50 (concentration giving net 50% loss of initial cells),SF-295,0.34 µM
same,TGI,SF-295,6.24 µM
same,GI50,SNB-19,5.53 µM
same,TGI,SNB-19,89.3 µM
same,CC50,SNB-19; [1],> 100 µM
same,GI50,SW-620,4.08 µM
same,TGI,SW-620,26.6 µM
same,CC50,SW-620; [1],> 100 µM
same,GI50,NCI/ADR-RES,3.39 µM
same,TGI,NCI/ADR-RES,14.1 µM
same,CC50,NCI/ADR-RES; [1],> 100 µM
same,GI50,MDA-MB-435,3.97 µM
same,TGI,MDA-MB-435,24 µM
same,CC50,MDA-MB-435; [1],> 100 µM
same,GI50,SK-OV-3,4.51 µM
same,TGI,SK-OV-3,38.3 µM
same,CC50,SK-OV-3; [1],> 100 µM
same,GI50,SF-539,2.1 µM
same,LC50 (concentration causing net 50% loss of initial cells),SF-539,12 µM
same,TGI,SF-539,4.75 µM
same,GI50,MCF7,3.07 µM
same,LC50,MCF7,> 100 µM
same,TGI,MCF7,13.6 µM
same,GI50,KM12,3.07 µM
same,LC50 (concentration causing net 50% loss of initial cells),KM12,49.2 µM
same,TGI,KM12,8.77 µM
